Measurements reported in ChEMBL document CHEMBL2046312, “Synthesis and biological activity of potent HIV-1 protease inhibitors based on Phe-Pro dihydroxyethylene isosteres” (J Med Chem, 2012).

Legend:
Protease [1] = target: T1, Protease (Human immunodeficiency virus 1, UniProt Q9YQ12); test: Inhibition of Human immunodeficiency virus 1 protease using Abz-Thr-Ile-Nle-Phe(p-NO2)-Gln-Arg-NH2 as substrate by fluorescence analysis
Outline: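 Recombinant wild-type HIV-1 PR with fluorogenic substrate Abz-NF*-6, run at pH 5.5. […] 1.2 nM PR needed to detect activity. Active enzyme concentration set by titration with ritonavir and nelfinavir. The IC50 measurability limit is one-half of the active enzyme concentration.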

[2] = (§1) Cytotoxicity against human MT2 cells after 72 hrs by MTT assay; format: cell-based; conditions: MT2 cells
Outline: (§2)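 MT-2 cells grown in RPMI 1640 with 10% fetal calf serum and exposed to inhibitor for 72 or 96 h. MTT uptake read-out. CC50 is derived from % cell survival. MNC is the highest concentration that alters neither monolayer morphology nor survival rate. Six to eight parallels per experiment, each experiment run in triplicate.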

MT2 [3] = test: as §1; format: cell-based; conditions: mt2, 72 h; outline: as §2
Protease [4] = target: T1, Protease; test: Inhibition of HIV1 3B protease activity in human H9 cells using Abz-Thr-Ile-Nle-Phe(p-NO2)-Gln-Arg-NH2 as substrate after 40 mins by spectrophotometric analysis; format: cell-based
[5] = system: Human immunodeficiency virus 1; test: Antiviral activity against Human immunodeficiency virus 1 3B infected in human MT2 cells assessed as survival of virus infected cells at 5 nM after 72 to 96 hrs by MTT assay; format: functional
Outline: (§3)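 HIV-1 IIIB from supernatants of chronically infected H9/HTLV IIIB cells; stock characterized by p24, RT activity and infectivity (2 × 10⁶ infectious virions/mL). MT-2 cells in RPMI 1640 + 10% FCS, infected at MOI 0,1 and incubated with inhibitor for 72−96 h. Microtiter infection assay, MTT uptake read at 540 nm, expressed as % survival of virus-infected cells.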

[6] = system: Human immunodeficiency virus 1; test: Antiviral activity against Human immunodeficiency virus 1 3B infected in human MT2 cells assessed as inhibition of reverse transcriptase activity at 10 nM after 72 to 96 hrs by MTT assay relative to untreated control; format: functional; design: scale not given: the % may be the effect or the level left
[7] = (§4) Cytotoxicity against human MT2 cells after 96 hrs by MTT assay; format: cell-based; conditions: MT2 cells; outline: as §2
MT2 [8] = test: as §4; format: cell-based; conditions: mt2, 96 h; outline: as §2
[9] = system: Human immunodeficiency virus 1; test: Antiviral activity against Human immunodeficiency virus 1 3B infected in human MT2 cells assessed as survival of virus infected cells at 10 nM after 72 to 96 hrs by MTT assay; format: functional; outline: as §3
[10] = Ratio of CC50 for human MT2 cells after 96 hrs to CC50 for human MT2 cells after 72 hrs; format: cell-based
[11] = (§5) Cytotoxicity against human MT2 cells assessed as maximum non-toxic concentration after 72 hrs by MTT assay; format: cell-based; conditions: MT2 cells, read-out: MNCC; outline: as §2
MT2 [12] = test: as §5; format: cell-based; conditions: mt2, 72 h; outline: as §2
MT2 [13] = test: Ratio of MNC for human MT2 cells after 96 hrs to MNC for human MT2 cells after 72 hrs; format: ADME, cell-based
[14] = (§6) Cytotoxicity against human MT2 cells assessed as maximum non-toxic concentration after 96 hrs by MTT assay; format: cell-based; conditions: MT2 cells, read-out: MNCC; outline: as §2
MT2 [15] = test: as §6; format: cell-based; conditions: mt2, 96 h; outline: as §2
[16] = system: Human immunodeficiency virus 1; test: Antiviral activity against Human immunodeficiency virus 1 3B infected in human MT2 cells assessed as inhibition of reverse transcriptase activity at 5 nM after 72 to 96 hrs by MTT assay relative to untreated control; format: functional; design: scale not given: the % may be the effect or the level left
[17] = system: Human immunodeficiency virus 1; test: Antiviral activity against Human immunodeficiency virus 1 3B infected in human MT2 cells assessed as survival of virus infected cells at 0.0000001 nM after 72 to 96 hrs by MTT assay; format: functional; outline: as §3
[18] = system: Human immunodeficiency virus 1; test: Antiviral activity against Human immunodeficiency virus 1 3B infected in human MT2 cells assessed as inhibition of reverse transcriptase activity at 0.000001 nM after 72 to 96 hrs by MTT assay relative to untreated control; format: functional; design: scale not given: the % may be the effect or the level left
[19] = system: Human immunodeficiency virus 1; test: Antiviral activity against Human immunodeficiency virus 1 3B infected in human MT2 cells assessed as survival of virus infected cells at 0.1 nM after 72 to 96 hrs by MTT assay; format: functional; outline: as §3
[20] = system: Human immunodeficiency virus 1; test: Antiviral activity against Human immunodeficiency virus 1 3B infected in human MT2 cells assessed as survival of virus infected cells at 0.0001 nM after 72 to 96 hrs by MTT assay; format: functional; outline: as §3
[21] = system: Human immunodeficiency virus 1; test: Antiviral activity against Human immunodeficiency virus 1 3B infected in human MT2 cells assessed as survival of virus infected cells at 0.00001 nM after 72 to 96 hrs by MTT assay; format: functional; outline: as §3
[22] = system: Human immunodeficiency virus 1; test: Antiviral activity against Human immunodeficiency virus 1 3B infected in human MT2 cells assessed as inhibition of reverse transcriptase activity at 0.0001 nM after 72 to 96 hrs by MTT assay relative to untreated control; format: functional; design: scale not given: the % may be the effect or the level left
[23] = system: Human immunodeficiency virus 1; test: Antiviral activity against Human immunodeficiency virus 1 3B infected in human MT2 cells assessed as inhibition of reverse transcriptase activity at 0.00001 nM after 72 to 96 hrs by MTT assay relative to untreated control; format: functional; design: scale not given: the % may be the effect or the level left
[24] = system: Human immunodeficiency virus 1; test: Antiviral activity against Human immunodeficiency virus 1 3B infected in human MT2 cells assessed as survival of virus infected cells at 0.000001 nM after 72 to 96 hrs by MTT assay; format: functional; outline: as §3
[25] = system: Human immunodeficiency virus 1; test: Antiviral activity against Human immunodeficiency virus 1 3B infected in human MT2 cells assessed as inhibition of reverse transcriptase activity at 0.0000001 nM after 72 to 96 hrs by MTT assay relative to untreated control; format: functional; design: scale not given: the % may be the effect or the level left
[26] = system: Human immunodeficiency virus 1; test: Antiviral activity against Human immunodeficiency virus 1 3B infected in human MT2 cells assessed as inhibition of reverse transcriptase activity at 0.1 nM after 72 to 96 hrs by MTT assay relative to untreated control; format: functional; design: scale not given: the % may be the effect or the level left
[27] = system: Human immunodeficiency virus 1; test: Antiviral activity against Human immunodeficiency virus 1 3B infected in human MT2 cells assessed as inhibition of reverse transcriptase activity at 0.001 nM after 72 to 96 hrs by MTT assay relative to untreated control; format: functional; design: scale not given: the % may be the effect or the level left
[28] = system: Human immunodeficiency virus 1; test: Antiviral activity against Human immunodeficiency virus 1 3B infected in human MT2 cells assessed as survival of virus infected cells at 0.001 nM after 72 to 96 hrs by MTT assay; format: functional; outline: as §3

T1 sequence (Q9YQ12 whole entry): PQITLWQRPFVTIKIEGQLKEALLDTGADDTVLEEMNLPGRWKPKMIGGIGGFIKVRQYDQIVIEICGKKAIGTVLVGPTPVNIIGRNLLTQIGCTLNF

CC[C@H](C)[C@H](NC(=O)[C@@H](NC(C)=O)C(C)C)C(=O)N1CCC[C@H]1[C@H](O)[C@@H](O)[C@H](Cc1ccccc1)NC(=O)[C@H](CC(N)=O)NC(=O)[C@H](CC(C)C)NC(=O)[C@H](CO)NC(C)=O
IC50 (Protease [1]): 0.0006 µM

CC(=O)N[C@@H](Cc1c[nH]c2ccccc12)C(=O)N[C@H](C(=O)N1CCC[C@H]1[C@H](O)[C@@H](O)[C@H](Cc1ccccc1)NC(=O)COc1c(C)cccc1C)C(C)C
IC50 (Protease [1]): 0.075 µM

Cc1cccc(C)c1OCC(=O)N[C@@H](Cc1ccccc1)[C@H](O)[C@@H](O)[C@H](Cc1ccccc1)NC(=O)COc1c(C)cccc1C
IC50 (Protease [1]): 0.028 µM

CC(=O)N[C@@H](Cc1c[nH]c2ccccc12)C(=O)N[C@H](C(=O)N[C@@H](Cc1ccccc1)[C@H](O)[C@@H](O)[C@@H]1CCCN1C(=O)[C@@H](NC(=O)[C@H](Cc1c[nH]c2ccccc12)NC(C)=O)C(C)C)C(C)C
CC50 at 72 h [2]: 2500 µM
Activity (MT2 [3]): Dose-dependent effect
IC50 (Protease [4]): 5 nM
survival at 0.005 µM [5]: > 90%
IC50 (Protease [1]): < 0.0006 µM
Activity [6]: 24%
CC50 at 96 h [7]: 0.5 µM
Activity (MT2 [8]): Dose-dependent effect
survival at 0.01 µM [9]: > 90%
selectivity ratio [10]: 5000
MNTC at 72 h [11]: 10 nM
Activity (MT2 [12]): Dose-dependent effect
Ratio (MT2 [13]): 33
MNTC at 96 h [14]: 0.3 nM
Activity (MT2 [15]): Dose-dependent effect
Activity [16]: 50%

Cc1cccc(C)c1OCC(=O)N[C@@H](Cc1ccccc1)[C@H](O)[C@@H](O)[C@@H]1CCCCN1C(=O)COc1c(C)cccc1C
IC50 (Protease [1]): 0.175 µM

Cc1cccc(C)c1OCC(=O)N[C@@H](Cc1ccccc1)[C@@H](O)[C@H](O)[C@H]1CCCN1C(=O)COc1c(C)cccc1C
IC50 (Protease [1]): 3.3 µM

CC(=O)N[C@@H](Cc1c[nH]c2ccccc12)C(=O)N[C@H](C(=O)N[C@@H](Cc1ccccc1)[C@H](O)[C@@H](O)[C@@H]1CCCCN1C(=O)[C@@H](NC(=O)[C@H](Cc1c[nH]c2ccccc12)NC(C)=O)C(C)C)C(C)C
IC50 (Protease [1]): 0.0018 µM

O=C(COc1ccccc1)N[C@@H](Cc1ccccc1)[C@H](O)[C@@H](O)[C@@H]1CCCN1C(=O)COc1ccccc1
IC50 (Protease [1]): 0.614 µM

CC[C@H](NC(=O)COc1ccccc1C)[C@H](O)[C@@H](O)[C@@H]1CCCN1C(=O)COc1ccccc1C
IC50 (Protease [1]): 0.655 µM

CC(=O)N[C@@H](Cc1c[nH]c2ccccc12)C(=O)N[C@H](C(=O)N[C@@H](Cc1ccccc1)[C@H](O)[C@@H](O)[C@H](Cc1ccccc1)NC(=O)[C@@H](NC(=O)[C@H](Cc1c[nH]c2ccccc12)NC(C)=O)C(C)C)C(C)C
IC50 (Protease [1]): 0.006 µM

Cc1cccc(C)c1OCC(=O)N1CCC[C@H]1[C@H](O)[C@@H](O)[C@@H]1CCCN1C(=O)COc1c(C)cccc1C
IC50 (Protease [1]): 290 µM

Cc1cccc(C)c1OCC(=O)N[C@@H](Cc1ccccc1)[C@H](O)[C@@H](O)[C@@H]1CCCN1C(=O)COc1c(C)cccc1C
survival at 1e-10 µM [17]: > 90%
Activity [18]: 28%
CC50 at 72 h [2]: 300 µM
Activity (MT2 [3]): Dose-dependent effect
survival at 0.0001 µM [19]: 78%
survival at 100 fM [20]: 87%
survival at 10 fM [21]: 90%
Activity [22]: 26%
IC50 (Protease [4]): 0.0015 nM
Activity [23]: 29%
survival at 1 fM [24]: > 90%
IC50 (Protease [1]): 0.0096 µM
Activity [25]: 26%
Activity [26]: 24%
CC50 at 96 h [7]: 1000 µM
Activity (MT2 [8]): Dose-dependent effect
MNTC at 72 h [11]: 0.1 nM
Activity (MT2 [12]): Dose-dependent effect
Activity [27]: 25%
MNTC at 96 h [14]: 0.1 nM
Activity (MT2 [15]): Dose-dependent effect
survival at 1 pM [28]: 80%

Cc1cccc(C)c1OCC(=O)N[C@@H](Cc1ccccc1)[C@H](O)[C@@H](O)[C@@H]1CCCN1C(=O)COc1ccccc1
IC50 (Protease [1]): 0.085 µM

CC(=O)c1ccc(OCC(=O)N[C@@H](Cc2ccccc2)[C@H](O)[C@@H](O)[C@@H]2CCCN2C(=O)COc2ccc(C(C)=O)cc2)cc1
IC50 (Protease [1]): 116 µM
